Data: the M2OR odorant receptor database

Key:
Conditions in all cases: stereoisomer not certain
UniProt Q8VGC6 = molecular target: T1, UniProt Q8VGC6
T1 sequence (whole entry): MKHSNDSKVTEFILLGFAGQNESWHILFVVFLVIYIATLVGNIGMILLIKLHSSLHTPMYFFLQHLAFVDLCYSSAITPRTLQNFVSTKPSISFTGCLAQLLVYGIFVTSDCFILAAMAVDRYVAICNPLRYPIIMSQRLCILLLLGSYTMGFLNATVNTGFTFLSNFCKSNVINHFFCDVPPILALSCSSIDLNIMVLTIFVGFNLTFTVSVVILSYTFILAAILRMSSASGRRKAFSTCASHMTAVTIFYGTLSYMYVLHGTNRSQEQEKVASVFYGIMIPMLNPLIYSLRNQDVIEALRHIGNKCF
Outline: (§1)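 Transient luciferase assays in mammalian cell lines were common, though methods varied by source. The values come from published papers and their supplementary material, with extra details from the original authors when needed. Responsive refers to a measured signal the original authors judged statistically different from baseline, and non-responsive (inactive) to the remainder.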

UniProt Q8VGD7 = molecular target: T2, UniProt Q8VGD7
T2 sequence (whole entry): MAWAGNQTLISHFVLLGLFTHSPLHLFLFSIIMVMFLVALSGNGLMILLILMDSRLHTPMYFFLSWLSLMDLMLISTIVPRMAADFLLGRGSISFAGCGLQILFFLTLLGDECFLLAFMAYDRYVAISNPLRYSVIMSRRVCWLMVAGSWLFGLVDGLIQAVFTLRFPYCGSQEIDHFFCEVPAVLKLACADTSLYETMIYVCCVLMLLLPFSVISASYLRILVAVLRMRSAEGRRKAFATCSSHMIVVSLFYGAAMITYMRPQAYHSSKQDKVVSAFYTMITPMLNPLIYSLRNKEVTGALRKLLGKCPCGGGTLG
Outline: as §1

UniProt Q8VGH1 = molecular target: T3, UniProt Q8VGH1
T3 sequence (whole entry): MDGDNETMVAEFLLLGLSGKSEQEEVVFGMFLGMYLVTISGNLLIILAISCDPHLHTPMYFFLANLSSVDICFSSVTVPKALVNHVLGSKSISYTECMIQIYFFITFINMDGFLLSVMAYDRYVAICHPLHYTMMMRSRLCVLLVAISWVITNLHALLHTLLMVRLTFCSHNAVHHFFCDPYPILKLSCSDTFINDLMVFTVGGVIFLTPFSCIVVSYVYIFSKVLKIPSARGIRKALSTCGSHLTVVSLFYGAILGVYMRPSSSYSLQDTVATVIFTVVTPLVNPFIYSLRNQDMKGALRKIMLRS
Outline: as §1

UniProt Q8VGJ1 = molecular target: T4, UniProt Q8VGJ1
T4 sequence (whole entry): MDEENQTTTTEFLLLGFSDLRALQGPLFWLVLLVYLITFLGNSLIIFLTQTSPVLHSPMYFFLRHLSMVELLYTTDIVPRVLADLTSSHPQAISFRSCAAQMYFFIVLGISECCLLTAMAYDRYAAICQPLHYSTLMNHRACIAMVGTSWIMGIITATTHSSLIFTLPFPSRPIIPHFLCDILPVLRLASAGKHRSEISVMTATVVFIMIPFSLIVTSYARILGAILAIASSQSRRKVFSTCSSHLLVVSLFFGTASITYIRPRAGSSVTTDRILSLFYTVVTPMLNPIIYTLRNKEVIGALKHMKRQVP
Outline: as §1

UniProt Q8VGJ3 = molecular target: T5, UniProt Q8VGJ3
T5 sequence (whole entry): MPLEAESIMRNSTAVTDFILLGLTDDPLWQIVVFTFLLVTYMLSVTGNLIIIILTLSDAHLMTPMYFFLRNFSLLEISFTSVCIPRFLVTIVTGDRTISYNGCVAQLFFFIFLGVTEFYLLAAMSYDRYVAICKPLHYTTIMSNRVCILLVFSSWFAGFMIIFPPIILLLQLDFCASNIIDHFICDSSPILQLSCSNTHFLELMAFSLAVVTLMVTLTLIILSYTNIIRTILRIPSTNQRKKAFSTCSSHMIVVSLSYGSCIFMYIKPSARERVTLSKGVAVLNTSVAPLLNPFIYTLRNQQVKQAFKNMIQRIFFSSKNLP
Outline: as §1

UniProt Q8VGJ5 = molecular target: T6, UniProt Q8VGJ5
T6 sequence (whole entry): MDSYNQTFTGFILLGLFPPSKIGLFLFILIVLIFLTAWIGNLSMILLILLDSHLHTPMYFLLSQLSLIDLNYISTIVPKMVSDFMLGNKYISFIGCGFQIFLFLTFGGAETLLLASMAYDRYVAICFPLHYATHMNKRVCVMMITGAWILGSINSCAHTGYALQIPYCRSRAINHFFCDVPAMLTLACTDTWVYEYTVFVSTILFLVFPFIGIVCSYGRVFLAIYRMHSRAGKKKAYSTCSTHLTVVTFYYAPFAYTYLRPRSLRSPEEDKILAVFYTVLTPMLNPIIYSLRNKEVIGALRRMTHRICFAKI
Outline: as §1

UniProt Q8VGL0 = molecular target: T7, UniProt Q8VGL0
T7 sequence (whole entry): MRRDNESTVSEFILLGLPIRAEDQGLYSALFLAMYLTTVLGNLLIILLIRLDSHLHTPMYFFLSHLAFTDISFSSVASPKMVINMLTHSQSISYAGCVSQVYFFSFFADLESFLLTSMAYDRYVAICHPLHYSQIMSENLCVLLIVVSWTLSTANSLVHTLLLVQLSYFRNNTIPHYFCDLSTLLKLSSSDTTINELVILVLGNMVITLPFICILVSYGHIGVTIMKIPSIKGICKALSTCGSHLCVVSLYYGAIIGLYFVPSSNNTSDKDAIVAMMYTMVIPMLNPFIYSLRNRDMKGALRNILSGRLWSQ
Outline: as §1

UniProt Q8VGL7 = molecular target: T8, UniProt Q8VGL7
T8 sequence (whole entry): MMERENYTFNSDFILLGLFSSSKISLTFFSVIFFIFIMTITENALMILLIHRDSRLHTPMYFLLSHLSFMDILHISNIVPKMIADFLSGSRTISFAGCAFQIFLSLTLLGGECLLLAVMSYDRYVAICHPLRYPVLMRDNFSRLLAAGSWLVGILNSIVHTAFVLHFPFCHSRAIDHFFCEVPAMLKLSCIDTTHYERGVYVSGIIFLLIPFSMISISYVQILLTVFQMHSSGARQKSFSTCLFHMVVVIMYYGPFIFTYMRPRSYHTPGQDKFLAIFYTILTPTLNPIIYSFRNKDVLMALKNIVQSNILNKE
Outline: as §1

UniProt Q8VGM2 = molecular target: T9, UniProt Q8VGM2
T9 sequence (whole entry): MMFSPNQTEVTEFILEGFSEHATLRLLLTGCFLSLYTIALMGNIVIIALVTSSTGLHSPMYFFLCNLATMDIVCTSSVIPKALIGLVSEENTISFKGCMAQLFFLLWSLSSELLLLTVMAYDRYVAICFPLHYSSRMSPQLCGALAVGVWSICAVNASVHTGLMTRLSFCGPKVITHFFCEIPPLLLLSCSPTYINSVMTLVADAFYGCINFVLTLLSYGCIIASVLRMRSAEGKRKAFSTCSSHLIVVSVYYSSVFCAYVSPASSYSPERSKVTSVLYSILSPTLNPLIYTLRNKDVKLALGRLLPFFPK
Outline: as §1

UniProt Q8VGP6 = molecular target: T10, UniProt Q8VGP6
T10 sequence (whole entry): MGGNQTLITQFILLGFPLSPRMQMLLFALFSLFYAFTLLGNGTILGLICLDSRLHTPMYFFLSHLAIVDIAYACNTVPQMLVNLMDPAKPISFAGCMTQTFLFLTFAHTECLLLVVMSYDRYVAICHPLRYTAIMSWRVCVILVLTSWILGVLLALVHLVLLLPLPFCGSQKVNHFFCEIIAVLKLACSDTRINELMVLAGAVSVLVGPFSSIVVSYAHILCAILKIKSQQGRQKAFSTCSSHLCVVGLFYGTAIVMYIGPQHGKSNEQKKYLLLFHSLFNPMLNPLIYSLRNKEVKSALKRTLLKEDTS
Outline: as §1

UniProt Q8VGQ3 = molecular target: T11, UniProt Q8VGQ3
T11 sequence (whole entry): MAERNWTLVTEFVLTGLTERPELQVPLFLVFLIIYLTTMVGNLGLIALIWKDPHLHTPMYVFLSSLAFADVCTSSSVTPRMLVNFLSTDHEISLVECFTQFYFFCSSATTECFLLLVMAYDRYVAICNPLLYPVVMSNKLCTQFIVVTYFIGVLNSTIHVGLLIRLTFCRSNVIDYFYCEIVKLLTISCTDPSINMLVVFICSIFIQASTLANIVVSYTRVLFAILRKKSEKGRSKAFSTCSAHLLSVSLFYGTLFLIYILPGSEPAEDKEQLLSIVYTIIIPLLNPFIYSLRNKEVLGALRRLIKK
Outline: as §1

UniProt Q8VGT4 = molecular target: T12, UniProt Q8VGT4
T12 sequence (whole entry): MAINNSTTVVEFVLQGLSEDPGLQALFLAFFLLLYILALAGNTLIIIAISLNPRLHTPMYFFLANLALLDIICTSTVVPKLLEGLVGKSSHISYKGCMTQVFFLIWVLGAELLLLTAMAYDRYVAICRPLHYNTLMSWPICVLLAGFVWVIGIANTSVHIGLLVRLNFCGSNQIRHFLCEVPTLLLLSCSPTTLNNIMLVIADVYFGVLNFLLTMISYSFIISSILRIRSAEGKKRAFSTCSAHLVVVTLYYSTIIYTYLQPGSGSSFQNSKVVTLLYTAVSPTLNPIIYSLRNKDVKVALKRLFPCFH
Outline: as §1

UniProt Q8VGU3 = molecular target: T13, UniProt Q8VGU3
T13 sequence (whole entry): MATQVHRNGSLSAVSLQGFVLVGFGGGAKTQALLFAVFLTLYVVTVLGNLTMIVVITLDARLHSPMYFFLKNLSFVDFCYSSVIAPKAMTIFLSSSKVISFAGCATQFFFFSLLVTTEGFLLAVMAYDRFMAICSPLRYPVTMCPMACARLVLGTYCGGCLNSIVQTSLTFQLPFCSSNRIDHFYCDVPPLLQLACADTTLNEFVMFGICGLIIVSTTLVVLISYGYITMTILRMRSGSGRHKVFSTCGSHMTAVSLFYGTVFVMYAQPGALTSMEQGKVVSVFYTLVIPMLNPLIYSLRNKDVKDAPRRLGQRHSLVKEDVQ
Outline: as §1

UniProt Q8VGV1 = molecular target: T14, UniProt Q8VGV1
T14 sequence (whole entry): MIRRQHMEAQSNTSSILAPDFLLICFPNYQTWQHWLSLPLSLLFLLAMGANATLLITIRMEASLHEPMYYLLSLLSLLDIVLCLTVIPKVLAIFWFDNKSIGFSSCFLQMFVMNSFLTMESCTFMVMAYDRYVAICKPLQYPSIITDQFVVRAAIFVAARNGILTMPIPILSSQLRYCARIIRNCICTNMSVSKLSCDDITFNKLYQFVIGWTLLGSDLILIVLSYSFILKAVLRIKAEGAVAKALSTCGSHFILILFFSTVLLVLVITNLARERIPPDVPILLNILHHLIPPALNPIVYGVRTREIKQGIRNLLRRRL
Outline: as §1

UniProt Q8VGV7 = molecular target: T15, UniProt Q8VGV7
T15 sequence (whole entry): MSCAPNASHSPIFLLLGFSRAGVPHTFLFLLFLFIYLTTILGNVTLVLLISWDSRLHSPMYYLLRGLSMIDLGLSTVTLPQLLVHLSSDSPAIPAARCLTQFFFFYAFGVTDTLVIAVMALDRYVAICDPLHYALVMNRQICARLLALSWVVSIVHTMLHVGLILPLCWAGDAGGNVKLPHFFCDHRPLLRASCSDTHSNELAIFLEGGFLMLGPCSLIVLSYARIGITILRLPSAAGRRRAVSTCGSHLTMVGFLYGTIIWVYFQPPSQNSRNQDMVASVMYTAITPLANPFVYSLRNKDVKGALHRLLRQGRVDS
Outline: as §1

UniProt Q8VGX3 = molecular target: T16, UniProt Q8VGX3
T16 sequence (whole entry): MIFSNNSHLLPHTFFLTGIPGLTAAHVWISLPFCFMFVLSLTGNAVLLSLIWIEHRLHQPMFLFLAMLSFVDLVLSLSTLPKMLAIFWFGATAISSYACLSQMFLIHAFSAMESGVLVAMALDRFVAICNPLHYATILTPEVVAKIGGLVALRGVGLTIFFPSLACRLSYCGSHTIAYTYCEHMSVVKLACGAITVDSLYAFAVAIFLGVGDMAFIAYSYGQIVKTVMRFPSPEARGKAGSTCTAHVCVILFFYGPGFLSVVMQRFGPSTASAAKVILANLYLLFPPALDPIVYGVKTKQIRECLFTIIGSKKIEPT
Outline: as §1

UniProt Q8VGX5 = molecular target: T17, UniProt Q8VGX5
T17 sequence (whole entry): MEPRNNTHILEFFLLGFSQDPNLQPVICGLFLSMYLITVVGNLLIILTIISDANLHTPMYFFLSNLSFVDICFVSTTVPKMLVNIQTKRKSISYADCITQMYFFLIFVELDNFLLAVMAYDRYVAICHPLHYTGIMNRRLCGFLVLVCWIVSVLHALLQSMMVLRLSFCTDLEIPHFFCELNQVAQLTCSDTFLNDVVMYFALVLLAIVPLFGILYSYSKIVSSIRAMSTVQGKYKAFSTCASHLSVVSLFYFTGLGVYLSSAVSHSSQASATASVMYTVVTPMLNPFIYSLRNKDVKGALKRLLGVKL
Outline: as §1

UniProt Q8VGW5 = molecular target: T18, UniProt Q8VGW5
T18 sequence (whole entry): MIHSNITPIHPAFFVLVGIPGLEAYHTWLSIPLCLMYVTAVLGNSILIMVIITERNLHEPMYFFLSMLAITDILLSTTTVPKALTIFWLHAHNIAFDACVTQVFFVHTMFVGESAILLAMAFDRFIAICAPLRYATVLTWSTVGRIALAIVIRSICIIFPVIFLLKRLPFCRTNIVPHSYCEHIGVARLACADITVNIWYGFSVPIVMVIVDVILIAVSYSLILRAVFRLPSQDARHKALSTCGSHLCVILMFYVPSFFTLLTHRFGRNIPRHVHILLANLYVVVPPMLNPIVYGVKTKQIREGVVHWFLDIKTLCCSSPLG
Outline: as §1

Measured: odorant receptor agonist call

O=C1Cc2ccccc2O1
active: UniProt Q8VGX5
not listed: UniProt Q8VGW5
inactive: all other assays above

Cc1c(C)c(C)c(C=O)c(C)c1C
inactive: UniProt Q8VGC6 | UniProt Q8VGJ3 | UniProt Q8VGL0 | UniProt Q8VGU3 | UniProt Q8VGV7 | UniProt Q8VGX3 | UniProt Q8VGX5

CCCCCO
not listed: UniProt Q8VGJ3 | UniProt Q8VGU3 | UniProt Q8VGV7 | UniProt Q8VGX3 | UniProt Q8VGW5
inactive: all other assays above

CCC(=O)O
not listed: UniProt Q8VGW5
inactive: all other assays above

CCCCCCC(=O)[O-].[H+]
not listed: UniProt Q8VGJ3 | UniProt Q8VGU3 | UniProt Q8VGV7 | UniProt Q8VGX3
inactive: all other assays above
